Only some compounds are listed: those with a hit (about 3.5% of all), similar ones and a draw of the others.
RGS4 act: RGS4 potentiation or activation; AID 463111; HEK293 M3R/inducible RGS4, carbachol calcium flux Fluo4; stronger effect = lower value; hit rate 0.92% among 310,000; B-score at 10 µM;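 active = B-score of the integrated calcium signal more than 4 SD below the library mean, with starting fluorescence not abnormally high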;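 also: negative B-score means reduced calcium response which marks RGS4 activation or potentiation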
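Also added: carbachol at ECmax as muscarinic agonist stimulus; Assay system: HEK293 cells with stable M3R and inducible RGS4; Timing: overnight RGS4 induction, 30 min dye load 37 °C, 20 min compound RT; Measured by: Fluo4-AM (2 µM) calcium-flux fluorescence, kinetic read.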
MrgX1 ag: activates human MrgX1 receptor signaling | MrgX1-HEK293 cells, Fluo-4 calcium fluorescence, agonist mode; stronger effect = higher value | B-score at 10 µM | hit rate 0.44% among 310,000 | AID 588627;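 active = calcium response B-score plate-corrected fluorescence ratio at least 3 library SD, with starting fluorescence B-score inside 5 SD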
Target sequence (Q96LB2 whole entry, looked up): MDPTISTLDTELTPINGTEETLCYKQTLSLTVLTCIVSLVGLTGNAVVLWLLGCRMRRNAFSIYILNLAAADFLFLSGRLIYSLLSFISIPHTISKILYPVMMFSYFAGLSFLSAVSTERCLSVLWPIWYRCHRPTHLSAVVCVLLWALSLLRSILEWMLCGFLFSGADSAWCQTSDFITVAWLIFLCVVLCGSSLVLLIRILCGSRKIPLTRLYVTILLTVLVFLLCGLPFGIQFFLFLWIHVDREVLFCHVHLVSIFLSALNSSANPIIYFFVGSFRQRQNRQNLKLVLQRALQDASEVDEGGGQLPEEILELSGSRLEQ
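times = overnight plating, then 30 min 37 °C plus 30 min room-temperature dye loading | assay system = stable human MrgX1 HEK293 cell line | input = fifteen thousand cells per well | signal = kinetic calcium dye fluorescence, Fluo-4 NW | dosing = compound delivered in addition one of three | read-out = B-scored fluorescence response ratio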
MrgX1 allo act: human MrgX1 positive allosteric modulation, primary screen; Q96LB2; MrgX1-HEK293, Fluo-4 calcium flux, FDSS; stronger effect = higher value; B-score at 10 µM; hit rate 0.63% among 310,000; AID 588675;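 active = plate-corrected calcium response at least 3 library SD above typical, normal starting fluorescence, not activating the receptor alone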;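 also: compound read alongside a low EC10 to EC30 dose of BAM8-22 agonist; peak minus trough fluorescence over baseline measured at the second addition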
RGS4 block: human RGS4 inhibition. HEK293 M3R/RGS4 inducible, Fluo-4 calcium flux; stronger effect = higher value; triggered by carbachol at its EC20. B-score at 10 µM. hit rate 0.45% among 310,000. AID 463165;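 active = B-score, a plate-corrected calcium signal, over three deviations above library mean, with baseline fluorescence within five deviations of library mean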;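 also: RGS4 expression induced by doxycycline in cells with stable M3 receptor; B-score is computed from the integrated fluorescence ratio over baseline after carbachol; higher B-score means a larger calcium signal and so more RGS4 inhibition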
MrgX1 antagonist: antagonists of human MrgX1 receptor; Q96LB2; MRGX1-HEK293 calcium flux, Fluo-4, BAM8-22 antagonism; stronger effect = lower value; B-score at 10 µM; hit rate 1.3% among 310,000; AID 588676;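 active = calcium-response B-score plate-corrected more than 3 library SD below zero, starting fluorescence within 5 deviations, no agonist response on first addition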;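 also: peak minus trough fluorescence over baseline after final BAM8-22 challenge near maximal dose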
MrgX1 allo conf: confirmation of human MrgX1 receptor positive allosteric modulators; shares compounds with MrgX1 allo act; MrgX1-HEK293, Fluo-4 calcium fluorescence, FDSS; activation (ratio percentage), % at 10 µM; hit rate 13% among 1,200;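 active = ratio at least 3 SD above the weak peptide control, stable starting fluorescence, no direct agonism earlier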;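 also: compound followed by low BAM8-22 agonist challenge near EC20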
HEK293 Ca flux: activity in parental HEK293 cells lacking MrgX1; fluorescence ratio F(max-min)/F0 at 10 µM; hit rate 2% among 4,000; shares compounds with MrgX1 antagonist; Fluo-4 calcium fluorescence, FDSS;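 active = duplicate-averaged calcium fluorescence ratio at least three times the standard deviation of buffer wells, a nonspecific response in parental cells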
HEK293 Ca counter: counter-screen for MrgX1 allosteric activators: effect in parental HEK293 cells | shares compounds with MrgX1 antagonist | parental HEK293 calcium flux, Fluo-4 fluorescence ratio; stronger effect = higher value | fluorescence ratio F(max-min)/F0 at 10 µM | hit rate 0.4% among 4,000;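 active = calcium fluorescence ratio, averaged over duplicates, at least 3 SD of the buffer-well ratio, meaning a nonspecific response in receptor-free cells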;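 also: untransfected parental HEK293 lacking MrgX1 used as counterscreen for MrgX1 allosteric activators; fluorescence change taken during the second addition on a kinetic imager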
HEK293 Ca cntr2: MrgX1 activator counter-screen hit in parental HEK293 cells. shares compounds with MrgX1 antagonist. Fluo-4 calcium fluorescence (FDSS); stronger effect = higher value. fluorescence ratio F(max-min)/F0 at 10 µM. hit rate 8.7% among 4,000. AID 624115;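 active = calcium fluorescence ratio at least three times the spread of buffer wells, meaning a non-specific response in parental cells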
* marks the source's active call; other numbers are inactive results; i = inactive; / = no result given.

SMILES	RGS4 act	MrgX1 ag	MrgX1 allo act	RGS4 block	MrgX1 antagonist	MrgX1 allo conf	HEK293 Ca flux	HEK293 Ca counter	HEK293 Ca cntr2
Cc1cc(C)c(OCC(=O)Nc2ccccc2N2CCOCC2)c(C)c1	i	i	6.89*	i	i	i	i	i	i
CC(CC(C)C(=O)Nc1ccccc1C(C)(C)C)C(=O)O (configuration not stated)	i	i	i	i	i	/	/	/	/
Cc1ccc(C(=O)Nc2ccc(S(=O)(=O)N3CCc4ccccc4C3)cc2)o1	i	i	i	i	i	/	/	/	/
CS(=O)(=O)c1ccc2nc(NC(=O)c3cccs3)sc2c1	/	i	23.8*	/	i	17.0%*	i	i	i
CC(=O)c1ccc(OC(=O)c2ccc(-n3nc(C)cc3C)cc2)cc1	i	i	i	i	i	/	/	/	/
CCCNC(=O)CSc1nnc(-c2ccccc2Br)n1-c1cccc(C(F)(F)F)c1	i	i	i	i	i	/	/	/	/
COc1ccc(-n2nc(C(=O)NCC(=O)NCCCN3CCOCC3)c3ccccc3c2=O)cc1OC	i	i	i	i	i	/	/	/	/
Cc1ccc2[nH]c(C(=O)N3CCCCC3)cc2c1	i	i	17*	i	i	i	i	i	i
COC(=O)c1[nH]c2ccccc2c1NC(=O)CN1CCN(c2cccc(OC)c2)C(C)C1 (configuration not stated)	i	i	i	i	i	/	/	/	/
Cc1ccc(Sc2ncccc2C(=O)N(C)Cc2cccs2)c(C)c1	i	i	24.7*	i	i	i	i	i	i
CCN1CCN(CC(=O)Nc2ccc(Cl)c(Cl)c2)C(=O)C1=O	i	i	7.65*	i	i	i	i	i	i
COc1ccc(OC)c(CN2CCN(C(=O)c3ccc(NS(=O)(=O)c4cccc([N+](=O)[O-])c4)cc3)CC2)c1	i	i	19.9*	i	i	38.0%*	i	i	i
COc1ccc(NC(=O)c2sc3nc(C)nc(N4CCN(c5ccccn5)CC4)c3c2C)cc1Cl	i	i	i	i	i	/	/	/	/
CCc1ccc(N(CC(=O)Nc2ccc(OC)cc2OC)S(C)(=O)=O)cc1	i	i	14.7*	i	i	i	i	i	i
OCCCCCNc1ncnc2ccccc12	i	i	22.5*	i	i	i	i	i	i
CC(C)OC(=O)CSc1nnc(-c2ccc(C(C)(C)C)cc2)n1N	i	i	i	i	i	/	/	/	/
CCC(c1nnnn1Cc1cccs1)N1CCN(C(=O)c2ccco2)CC1 (configuration not stated)	i	i	7.11*	i	i	i	i	i	i
COCCSc1nnc(NC(=O)C(C)(C)C)s1	i	i	i	i	i	/	/	/	/
COc1ccc(N2CCN(C(=O)CN(c3cccc(Br)c3)S(C)(=O)=O)CC2)cc1	i	i	18.5*	i	i	16.4%*	i	i	i
O=C(Nc1ccc2c(c1)OCO2)c1ccc(Br)c(S(=O)(=O)N2CCCC2)c1	i	i	13.8*	i	i	i	i	i	i
Cc1ccc(C(=O)Nc2cccc(C(=O)NCc3ccccc3)c2)o1	i	i	i	i	i	/	/	/	/
Cc1ccc(NC2=C(Cl)C(=O)OC2OC(=O)c2ccc(C)cc2)cc1 (configuration not stated)	i	i	8.58*	i	i	i	i	i	i
Nc1nc(CCl)nc(N(c2ccccc2)c2ccccc2)n1	i	i	10.1*	i	i	i	i	i	i
